The list is not random: actives were taken first. Their share in the collection is about 3.4%.
MEKK2wt PB1 HTS: raises or lowers MEK5 binding to wildtype human MEKK2 PB1 domain; Q9Y2U5; bead flow cytometry, Alexa488-MEK5 binding to MEKK2 WT; actives lie on both sides; binding response (% of control), % at 10 µM; actives 1.1% (n = 290,000); in the data active = binding response below about 67% or above about 130%
MEKK3 PB1 HTS: modulators (inhibitors or enhancers) of MEK5 binding to human MEKK3 PB1 domain; Q99759; bead-based flow cytometry, Alexa488-MEK5 binding to MEKK3; actives lie on both sides; 0 = blocked by unlabeled MEK5, 100 = vehicle; binding response (% of control), % at 10 µM; actives 1.4% (n = 290,000);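 active = binding response more than 3 SD above or below the average of its plate-row segment, actives on both sides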;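 note: Alexa488 bead fluorescence after subtracting the streptavidin-only scavenger bead signal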
Target sequence (Q99759 whole entry, looked up, the tested form may be a part): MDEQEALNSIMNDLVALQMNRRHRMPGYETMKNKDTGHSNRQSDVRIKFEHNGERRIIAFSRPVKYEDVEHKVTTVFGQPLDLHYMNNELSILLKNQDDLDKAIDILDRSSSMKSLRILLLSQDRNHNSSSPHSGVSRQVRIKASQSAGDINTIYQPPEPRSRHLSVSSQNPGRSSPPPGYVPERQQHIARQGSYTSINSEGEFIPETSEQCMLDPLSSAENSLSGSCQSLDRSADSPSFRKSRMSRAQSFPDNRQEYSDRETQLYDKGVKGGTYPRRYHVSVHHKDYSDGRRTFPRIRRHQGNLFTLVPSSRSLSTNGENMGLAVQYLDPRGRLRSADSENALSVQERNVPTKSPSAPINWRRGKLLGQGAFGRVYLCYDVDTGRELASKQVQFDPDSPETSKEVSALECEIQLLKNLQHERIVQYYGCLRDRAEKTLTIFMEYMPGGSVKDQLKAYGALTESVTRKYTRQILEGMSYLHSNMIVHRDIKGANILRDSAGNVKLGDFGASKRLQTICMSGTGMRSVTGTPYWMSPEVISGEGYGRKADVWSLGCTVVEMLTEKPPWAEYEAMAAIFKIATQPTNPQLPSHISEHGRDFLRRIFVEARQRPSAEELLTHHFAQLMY
VIM-2 inh: blocks Pseudomonas aeruginosa VIM-2 metallo-beta-lactamase; purified VIM-2, nitrocefin hydrolysis, epi-absorbance fluorescence; inhibition, % at 5.6 µM; actives 0.89% (n = 290,000);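 active = inhibition above the mean of all tested compounds plus 3 SD, cutoff set per screening run, cut at about 7.5% in these data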;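 note: red hydrolysis product quenches plate fluorescence so inhibitors raise well fluorescence; 0% = enzyme with DMSO and 100% = DMSO without enzyme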
MEKK2 mut-MEK5: signal of MEK5 binding to mutant human MEKK2 PB1 domain; bead flow cytometry, Alexa488-MEK5 binding to MEKK2 mutant; percent response, % at 10 µM; actives 0.35% (n = 290,000); in the data active = percent response above about 24%, passing the limit was not always enough
IMP-1 inh: blocks Pseudomonas aeruginosa IMP-1 metallo-beta-lactamase; purified IMP-1, nitrocefin hydrolysis, epi-absorbance fluorescence; inhibition, % at 5.6 µM; actives 0.45% (n = 290,000); AID 1556;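 active = inhibition above the mean plus 3 SD of all compounds in the same screening run, cut at about 4.5% in these data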;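 note: 0% = IMP-1 with DMSO and 100% = DMSO wells lacking enzyme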
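Assay system: purified IMP-1; Quantity: IMP-1 0.2 nM before substrate addition; Medium: HEPES buffer pH 7.1 with ZnSO4 and Brij 35; Incubation: 15 min enzyme–compound preincubation, then 25 min nitrocefin reaction, 25 °C; Signal: fluorescence quenching readout, ex 480/em 530 nm; Controls: DMSO with and without IMP-1; Repeats: singlicate testing.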
MEKK2wt confirm: raises or lowers MEK5 binding to wildtype human MEKK2, retest; shares compounds with MEKK3 PB1 HTS; bead flow cytometry, Alexa488-MEK5 binding to MEKK2 WT; actives lie on both sides; binding response (% of control), % at 10 µM; actives 2.4% (n = 5,900); AID 1892; in the data active = binding response below about 16% or above about 210%; inactive = in between
MEKK2mut-MEK5: signal of MEK5 binding to mutant human MEKK2, retest; bead flow cytometry, Alexa488-MEK5 binding to MEKK2 mutant; percent response, % at 10 µM; shares compounds with MEKK3 PB1 HTS; actives 2% (n = 5,900); in the data active = percent response mostly above about 71%, no sharp cut-off; inactive = mostly below about 38%;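 note: higher means compound restores mutant binding toward wildtype level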
MEKK3-MEK5 inh: MEKK3-MEK5 PB1 inhibition, single concentration confirmation. shares compounds with MEKK3 PB1 HTS. bead flow cytometry, Alexa488-MEK5 binding to MEKK3; stronger effect = lower value. binding response (% of control), % at 10 µM. actives 1.8% (n = 5,900). AID 1894;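 active = binding response below 72% of control, or above a set upper limit, though filed actives all read lower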;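 note: 100% = DMSO only wells and 0% = binding blocked by excess unlabeled MEK5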
VIM-2 inh confirm: VIM-2 inhibition, confirmation assay | AID 1860 | inhibition, % at 5.6 µM | purified VIM-2 enzyme, nitrocefin absorbance | shares compounds with IMP-1 inh | actives 73% (n = 200); in the data active = inhibition above about 8%;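 note: 0% = enzyme with vehicle and 100% = no enzyme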
TEM-1 inh 2: blocks E. coli TEM-1 beta-lactamase, VIM-2 IMP-1 counter-screen; shares compounds with IMP-1 inh; nitrocefin absorbance inhibition; inhibition, % at 5.6 µM; actives 50% (n = 200); AID 2184; in the data active = inhibition above about 0.66%
IMP-1 inh conf: confirmation of P. aeruginosa IMP-1 metallo-beta-lactamase inhibitors; shares compounds with IMP-1 inh; inhibition, % at 5.6 µM; purified IMP-1 enzyme, absorbance substrate hydrolysis; AID 2189; actives 60% (n = 200); in the data active = inhibition above about 4.9%;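 note: 0% = enzyme with vehicle and 100% = vehicle without enzyme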
An asterisk follows results filed as active; · = no result shown; [ ] = another dose, or the depositor's remark.

SMILES | MEKK2wt PB1 HTS | MEKK3 PB1 HTS | VIM-2 inh | MEKK2 mut-MEK5 | IMP-1 inh | MEKK2wt confirm | MEKK2mut-MEK5 | MEKK3-MEK5 inh | others
Fc1ccc(CCNCc2cccc(Cl)c2)cc1 | 93.0 | 75.0*[inhibitor] | 0.5 | -7.0 | -1.3 | 111.0 | 18.0 | 105.0
C[C@H]1CCCC(=O)CCC/C=C/c2cc(O)cc(O)c2C(=O)O1 | 79.0 | 97.0 | -1.6 | -24.0 | -1.3 | · | · | ·
CC(C)OP(=O)(OC(C)C)C(O)c1cccnc1 (configuration not stated) | 99.0 | 113.0 | -1.2 | 0.0 | -2.6 | · | · | ·
CC(C)OC(=O)c1c(N)n(CC2CCCO2)c2nc3ccccc3nc12 (configuration not stated) | 103.0 | 103.0 | -2.7 | 8.0 | -2.8 | · | · | ·
Cc1nc2c(-c3ccccc3)c(C)nn2c(C)c1CCC(=O)N1CCC2(CC1)OCCO2 | 101.0 | 44.0*[inhibitor] | -1.8 | -29.0 | -2.3 | 106.0 | 0.0 | 100.0
COc1cc(C(c2c(C)[nH]n(-c3ccccc3)c2=O)c2c(C)[nH]n(-c3ccccc3)c2=O)cc(OC)c1OC | 102.0 | 107.0 | -1.4 | -2.0 | -2.5 | · | · | ·
CCOCCN1CCN(c2nnc3n2-c2ccc(Cl)cc2C(c2ccccc2Cl)=NC3)CC1 | · | · | -3.4 | · | -3.8 | · | · | ·
O=P(Nc1ccccc1Cl)(c1ccccc1)c1nc2c(s1)CCCC2 (configuration not stated) | 100.0 | 105.0 | -3.3 | 1.0 | -0.3 | · | · | ·
CCCC(C)n1[nH]c(=O)c2c1NC(=O)CSC2c1ccc(OC)cc1 (configuration not stated) | · | · | -0.7 | · | -2.6 | · | · | ·
CCOC(=O)C(O)(c1ccc(NC(=O)Oc2ccccc2)cc1)C(F)(F)F (configuration not stated) | 107.0 | 130.0* | -1.8 | 3.0 | -0.9 | 107.0 | 10.0 | 103.0
COc1ccc(CC(C)NCCC(c2ccccc2)c2ccccc2)cc1 (configuration not stated) | 171.0* | 111.0 | -2.6 | 28.0* | -2.3 | 120.0 | 8.0 | 103.0
CC(C)OCCCNC(=O)c1c(N)n(CC2CCCO2)c2nc3ccccc3nc12 (configuration not stated) | 99.0 | 106.0 | 2.2 | 5.0 | -4.2 | · | · | ·
C/C(=N\NC(=O)c1ccccc1)c1c(O)n(Cc2ccccc2)c(=O)[nH]c1=O | 101.0 | 101.0 | -2.6 | 4.0 | -4.4 | · | · | ·
Cc1ccsc1C(=O)C1CCCN(Cc2cc3ccccc3o2)C1 (configuration not stated) | 114.0 | 89.0 | -2.8 | 7.0 | -1.8 | · | · | ·
CC(CO)(CO)N=Cc1c(O)n(-c2cccc3ccccc23)c(=O)[nH]c1=O | 98.0 | 101.0 | -1.5 | 3.0 | -2.2 | · | · | ·
Cn1c(CN2CCN(C(=O)COc3ccccc3)CC2)nc2cc([N+](=O)[O-])ccc21 | 106.0 | 152.0* | -2.3 | 0.0 | -2.5 | 98.0 | -2.0 | 102.0
CC/C(=N\NC(=O)Nc1ccccc1)c1c(O)n(Cc2ccccc2)c(=O)[nH]c1=O | 118.0 | 132.0* | -5.0 | 27.0 | -2.9 | 94.0 | 0.0 | 101.0
CCOCCCN=Cc1c(O)n(Cc2ccccc2)c(=O)[nH]c1=O | 101.0 | 102.0 | -1.9 | 3.0 | -2.5 | · | · | ·
Cc1[nH]c2ccccc2c1C1=CCNCC1 | 76.0 | 113.0 | 2.9 | 144.0* | 3.6 | 107.0 | 2.0 | 103.0
Brc1ccc2c(c1)C(OC1CN3CCC1CC3)c1ccccc1CS2 (configuration not stated) | 156.0* | 109.0 | -1.3 | 13.0 | -3.7 | 140.0 | 23.0 | 105.0
COc1cc(C)c(CN2CC=C(c3ccc(F)cc3)CC2)cc1C | 119.0 | 106.0 | 0.4 | 6.0 | 0.7 | · | · | ·
C#CCN(C)C(C)Cc1ccccc1 (configuration not stated) | 61.0*[inhibitor] | 69.0*[inhibitor] | -4.1 | 3.0 | -3.9 | 99.0 | -6.0 | 100.0
CCC(=NCCc1c[nH]c2ccccc12)c1c(O)n(-c2ccc(C)cc2)c(=O)[nH]c1=O | 99.0 | 102.0 | -4.2 | -1.0 | -1.9 | · | · | ·
CCOC(=O)C1CCCN(c2ccc([N+](=O)[O-])c3nonc23)C1 (configuration not stated) | 81.0 | 92.0 | 25.7* | -20.0 | 26.8* | · | · | · | VIM-2 inh confirm=28.2*;TEM-1 inh 2=34.0*;IMP-1 inh conf=22.7*
Cc1nn(Cc2ccccc2Cl)c(C)c1C(=O)OCC(=O)NC1CCCC(C)C1C (configuration not stated) | 104.0 | 141.0* | -2.2 | 1.0 | -3.7 | 103.0 | -1.0 | 101.0
Cc1cc(Oc2ccc(C(F)(F)F)cc2[N+](=O)[O-])c2c3c(c(=O)oc2c1)CCCC3 | 110.0 | 108.0 | -2.0 | 22.0 | -1.3 | · | · | ·
CC(C)OP(=O)(OC(C)C)C(O)c1ccc(Br)cc1 (configuration not stated) | 108.0 | 149.0* | -3.2 | -1.0 | -2.4 | 105.0 | 2.0 | 104.0
N[C@@H](CCl)C(=O)O | 104.0 | 99.0 | · | 3.0 | · | · | · | ·
COc1cc(CNCCc2ccc3c(c2)OCO3)ccc1O | 108.0 | 102.0 | 0.9 | 6.0 | -0.4 | · | · | ·

From PubChem
